Assay results taken from ChEMBL document CHEMBL2346625 (Bioorg Med Chem, 2013).
≈ marks a conversion by molar mass, not a printed value.

Tests used:
[1] = (§1) Half life in mouse liver microsomes at 0.5 to 1 uM by LC-MS/MS analysis; assay type: ADME, Microsome; conditions: liver microsomes
[2] = tested on: Streptococcus pyogenes; assay: Growth inhibition of Streptococcus pyogenes UMAA2616 at 50 uM relative to control; assay type: organism-based; conditions: in vitro
Method in brief: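 Diluted 1:1000 into THY containing compound at 50 μM in 0.1% DMSO and grown in triplicate at 37 °C to OD600 ≈ 1.0. Growth given as OD600 test/DMSO control; mean of at least three experiments ± SD.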

[3] = tested on: Liver; assay: as §1; assay type: ADME, Microsome; conditions: microsomes, 1 µM
[4] = Kinetic solubility of the compound in aqueous Todd Hewitt bacterial media at 0.87 to 99 uM by UV/Vis spectrophotometry; assay type: physicochemical; conditions: read-out: Kinetic_solubility
Method in brief: (§2)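 10 mM DMSO stocks serially diluted in DMSO, then added 1:100 to Todd-Hewitt broth at 37 °C, giving final 0.87–99 μM. Plate shaken, incubated 5 min at 37 °C, and OD600 read (n = 3). Solubility taken as the midpoint between the first concentration with OD600 ≥ 0.005 AU above background and the preceding concentration, ± half the interval.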

[5] = tested on: Liver; assay: Metabolic stability in mouse liver microsomes assessed as oxidation of compound; assay type: ADME, Microsome
[6] = molecular target: T1, Streptokinase (Streptococcus pyogenes, UniProt P96471)
T1 sequence (P96471 whole entry): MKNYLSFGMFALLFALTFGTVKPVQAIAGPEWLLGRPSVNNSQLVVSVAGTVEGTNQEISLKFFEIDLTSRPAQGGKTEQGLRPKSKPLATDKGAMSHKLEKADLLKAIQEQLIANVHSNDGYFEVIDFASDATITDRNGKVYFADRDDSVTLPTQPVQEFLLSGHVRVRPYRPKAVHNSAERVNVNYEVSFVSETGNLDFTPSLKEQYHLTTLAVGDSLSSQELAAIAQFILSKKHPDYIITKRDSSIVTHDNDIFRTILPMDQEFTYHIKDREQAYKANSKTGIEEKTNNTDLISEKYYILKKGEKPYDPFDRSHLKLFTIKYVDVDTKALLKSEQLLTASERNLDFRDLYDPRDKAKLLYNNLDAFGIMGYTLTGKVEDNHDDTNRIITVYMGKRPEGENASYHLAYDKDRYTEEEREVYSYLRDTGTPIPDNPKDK

[7] = Kinetic solubility of the compound in phosphate-buffered saline at 0.87 to 99 uM by UV/Vis spectrophotometry; assay type: physicochemical
Method in brief: as §2, with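 “PBS” for “Todd-Hewitt broth”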

[8] = molecular target: T2, Streptokinase (Streptococcus pyogenes) (UniProt P96471); assay: Inhibition of Streptococcus pyogenes UMAA2616 streptokinase assessed as cleavage of S-2403 to colored product p-nitroaniline at 50 uM after 2 hrs relative to control
T2 sequence (whole entry): T1 sequence (P96471 whole entry)
Method in brief: (§3)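 UMAA2616 grown in THY (0.1% DMSO, compound at 5 or 50 μM) at 37 °C to OD600 ≈ 1.0, then centrifuged. Supernatant mixed with PBS, human plasma and S-2403 plasmin substrate and incubated 2 h at 37 °C; A405 read. Activity came from a DMSO-culture standard curve, was corrected for growth by OD600 and expressed as test/control. Mean of at least three experiments ± SD.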

[9] = molecular target: T2, Streptokinase (Streptococcus pyogenes); assay: Inhibition of Streptococcus pyogenes UMAA2616 streptokinase assessed as cleavage of S-2403 to colored product p-nitroaniline at 5 uM after 2 hrs relative to control; method in brief: as §3

## CCSc1nc2c(c(=O)n1CC(F)(F)F)C(C)(C)Cc1ccc(OC)cc1-2
[1]
  half-life: 3 min
[2]
  T/C: 1.01

## C=CCn1c(OCC)nc2c(c1=O)C(C)(C)Cc1ccccc1-2
[3]
  t1/2: 0.9 min
[2]
  T/C: 0.5

## C=CCn1c(SCc2ccccn2)nc2c(c1=O)C(C)(C)Cc1ccccc1-2
[2]
  T/C: 1.05

## C=CCn1c(SCC)nc2c(c1=O)C(C)(C)Cc1cc(OCCc3ccccc3)ccc1-2
[2]
  T/C: 1.01

## C=CCn1c(SCCOC)nc2c(c1=O)C(C)(C)Cc1ccccc1-2
[4]
  solubility kinetic: 22.5 µM (≈ 8.02 µg/mL)
[3]
  t1/2: 1.7 min

## C=CCn1c(SCCOC)nc2c(c1=O)C1(CCCCC1)Cc1ccccc1-2
[4]
  solubility kinetic: 9 µM (≈ 3.57 µg/mL)
[3]
  t1/2: 6.4 min
[5]
  Stability: Stable
[2]
  T/C: 0.99

## C=CCn1c(SC)nc2c(c1=O)C1(CCCCC1)Cc1ccccc1-2
[4]
  solubility kinetic: 22 µM (≈ 7.76 µg/mL)
[3]
  t1/2: 13.5 min

## C=CCn1c(SCc2ccc(OC)cc2)nc2c(c1=O)C1(CCCCC1)Cc1ccccc1-2
[2]
  T/C: 1.05

## C=CCn1c(SCCOC)nc2c(c1=O)C(C)(C)Cc1cc(C(=O)NCc3ccccc3)ccc1-2
[2]
  T/C: 1.07

## C=CCn1c(SCC)nc2c(c1=O)C(C)(C)Cc1ccc(OCCOC)cc1-2
[2]
  T/C: 1.02

## C=CCn1c(SCC)nc2c(c1=O)C(C)(C)Cc1cc(OCCCCCCC)ccc1-2
[2]
  T/C: 1.05

## C=CCn1c(SCCN(C)C)nc2c(c1=O)C1(CCCCC1)Cc1ccccc1-2
[2]
  T/C: 0.88

## C=CCn1c(SCC(=O)OCC)nc2c(c1=O)C(C)(C)Cc1ccccc1-2
[2]
  T/C: 1.01

## CCn1c(SCc2ccccc2)nc2c(c1=O)C1(CCCC1)Cc1ccccc1-2
[2]
  T/C: 1.07

## C=CCn1c(SCC)nc2c(c1=O)C(C)(C)Cc1cc(OCCOC)ccc1-2
[2]
  T/C: 0.85

## C=CCn1c(SCCCC)nc2c(c1=O)C1(CCCCC1)Cc1ccccc1-2 [CCG-2979]
[4]
  solubility kinetic: 9 µM (≈ 3.55 µg/mL)
[6]
  IC50: > 50 µM
[3]
  t1/2: 37.2 min
[7]
  solubility kinetic: 2 µM (≈ 0.789 µg/mL)
[2]
  T/C: 0.95

## C=CCn1c(SCCOC)nc2c(c1=O)C(C)(C)Cc1cc(C(=O)NCCc3c[nH]cn3)ccc1-2
[2]
  T/C: 0.99

## C=CCn1c(SCCOC)nc2c(c1=O)C(C)(C)Cc1cc(C(=O)O)ccc1-2
[2]
  T/C: 0.86

## C=CCn1c(SCc2ccccc2)nc2c(c1=O)C1(CCCCC1)Cc1ccccc1-2 [CCG-102487]
[4]
  solubility kinetic: 9 µM (≈ 3.86 µg/mL)
[6]
  IC50: > 50 µM
[3]
  t1/2: 0.6 min
[2]
  T/C: 0.96

## C=CCn1c(SCc2ccccc2)nc2c(c1=O)C(C)(C)Cc1ccccc1-2
[4]
  solubility kinetic: 9 µM (≈ 3.5 µg/mL)

## C=CCn1c(NCC)nc2c(c1=O)C1(CCCCC1)Cc1ccccc1-2
[4]
  solubility kinetic: 9 µM (≈ 3.15 µg/mL)
[2]
  T/C: 0.32

## C=CCn1c(SCC)nc2c(c1=O)C(C)(C)Cc1cc(OCCCC)ccc1-2
[2]
  T/C: 0.87

## C=CCn1c(SCC(N)=O)nc2c(c1=O)C(C)(C)Cc1ccccc1-2
[3]
  t1/2: < 2 min
[2]
  T/C: 1

## C=CCn1c(SCc2ccc(NC(C)=O)cc2)nc2c(c1=O)C1(CCCCC1)Cc1ccccc1-2
[2]
  T/C: 0.96

## C=CCn1c(OCC)nc2c(c1=O)C1(CCCCC1)Cc1ccccc1-2
[4]
  solubility kinetic: 14.5 µM (≈ 5.08 µg/mL)
[2]
  T/C: 1.02

## C=CCn1c(NCC)nc2c(c1=O)C(C)(C)Cc1cc(CC(=O)OCC)ccc1-2
[2]
  T/C: 1.02

## C=CCn1c(SCC#N)nc2c(c1=O)C(C)(C)Cc1ccccc1-2
[4]
  solubility kinetic: 34.5 µM (≈ 11.6 µg/mL)
[3]
  t1/2: 20.6 min
[7]
  solubility kinetic: 3 µM (≈ 1.01 µg/mL)
[2]
  T/C: 1

## CCn1c(SCCOC)nc2c(c1=O)C(C)(C)Cc1ccccc1-2
[3]
  t1/2: 0.8 min
[2]
  T/C: 0.39

## COCCSc1nc2c(c(=O)n1CCc1ccc(OC)cc1)C(C)(C)Cc1ccccc1-2
[1]
  half-life: 9.4 min
[8]
  T/C: 0.61
[9]
  T/C: 0.71
[2]
  T/C: 0.97

## C=CCn1c(NCC)nc2c(c1=O)C(C)(C)Cc1ccccc1-2
[3]
  t1/2: 1.1 min
[2]
  T/C: 0.06

## C=CCn1c(SCCO)nc2c(c1=O)C(C)(C)Cc1ccccc1-2
[2]
  T/C: 0.06
